From publication PMC4160279 (Journal of the American Chemical Society, 2014)

Assays:
P dimer VA115 = molecular target: T1, P dimer VA115 (Human calicivirus NLV/VA98115/1998, UniProt Q91H12); assay: Direct ESI-MS assay; format: binding; conditions: n = 3
T1 sequence (Q91H12 227-545): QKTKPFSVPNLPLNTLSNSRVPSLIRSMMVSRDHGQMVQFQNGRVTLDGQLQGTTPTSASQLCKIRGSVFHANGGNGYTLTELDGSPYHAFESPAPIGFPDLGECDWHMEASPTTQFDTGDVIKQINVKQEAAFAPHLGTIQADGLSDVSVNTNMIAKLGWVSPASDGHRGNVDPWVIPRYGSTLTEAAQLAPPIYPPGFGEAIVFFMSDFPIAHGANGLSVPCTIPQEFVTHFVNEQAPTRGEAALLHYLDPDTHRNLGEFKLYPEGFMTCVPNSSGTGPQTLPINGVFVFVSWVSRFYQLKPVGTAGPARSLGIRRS
Procedure, shortened: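 Recombinant P dimer (P domain residues 222–539, made in E. coli via a GST fusion system) was titrated with at least four initial oligosaccharide concentrations, in triplicate. Example mix: 12 μM dimer, 80 μM ligand, 4 μM reference protein. Bound/free abundance ratios were taken as solution ratios after nonspecific-binding correction. Ka,int was fitted assuming two independent, equivalent sites.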

NoV VA387 P dimer = assay: Direct ESI-MS assay, NoV VA387 P dimer; set-up: species or system human NoV VA387 (GII.4); conditions: intrinsic (per binding site) association constant; aqueous ammonium acetate (200 mM), pH 7, 25 °C
Procedure, shortened: (§1)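 Recombinant P dimer, buffer-exchanged into ammonium acetate and quantified by UV, was mixed (e.g., 12 μM) with ganglioside oligosaccharide (e.g., 80 μM) and reference protein (4 μM). Nanoelectrospray in negative ion mode used capillary −0.8 kV, cone 60 V and source 60 °C. Runs covered ≥4 initial ligand concentrations in triplicate. Ka,int came from bound/free abundance ratios, corrected for nonspecific binding, with two equivalent sites.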

NoV VA115 P dimer = assay: Direct ESI-MS assay, NoV VA115 P dimer; set-up: species or system human NoV VA115 (GI.3); conditions: intrinsic (per binding site) association constant; aqueous ammonium acetate (200 mM), pH 7, 25 °C
Procedure, shortened: as §1

SMILES	Kd (P dimer VA115) [mM]	Ka,int P dimer VA387 (NoV VA387 P dimer)	Ka,int P dimer VA115 (NoV VA115 P dimer) [M^–1]	Ka,int (P dimer VA115) [M⁻¹]
CC(=O)N[C@H]1[C@H](O[C@@H]2[C@H](O[C@]3(C(=O)O)C[C@H](O)[C@@H](NC(C)=O)[C@H]([C@H](O)[C@@H](CO)O[C@]4(C(=O)O)C[C@H](O)[C@@H](NC(C)=O)[C@H]([C@H](O)[C@H](O)CO)O4)O3)[C@@H](O)[C@H](O[C@H]3[C@H](O)[C@@H](O)C(O)O[C@@H]3CO)O[C@@H]2CO)O[C@H](CO)[C@H](O)[C@@H]1O[C@@H]1O[C@H](CO)[C@H](O)[C@H](O)[C@H]1O (stereo partly shown) [GD1b, GD1b ganglioside oligosaccharide (Galb1-3GalNAcb1-4(Neu5Aca2-8Neu5Aca2-3)Galb1-4Glc)]	2.94			
CC(=O)N[C@H]1[C@H](O[C@@H]2[C@H](O[C@]3(C(=O)O)C[C@H](O)[C@@H](NC(C)=O)[C@H]([C@H](O)[C@@H](CO)O[C@]4(C(=O)O)C[C@H](O)[C@@H](NC(C)=O)[C@H]([C@H](O)[C@H](O)CO)O4)O3)[C@@H](O)[C@H](O[C@H]3[C@H](O)[C@@H](O)C(O)O[C@@H]3CO)O[C@@H]2CO)O[C@H](CO)[C@H](O)[C@@H]1O[C@@H]1O[C@H](CO)[C@H](O)[C@H](O)[C@H]1O (stereo partly shown) [GD1b]		do not show any detectable binding	340 ± 50	
CC(=O)N[C@H]1[C@H](O[C@@H]2[C@H](O[C@]3(C(=O)O)C[C@H](O)[C@@H](NC(C)=O)[C@H]([C@H](O)[C@@H](CO)O[C@]4(C(=O)O)C[C@H](O)[C@@H](NC(C)=O)[C@H]([C@H](O)[C@H](O)CO)O4)O3)[C@@H](O)[C@H](O[C@H]3[C@H](O)[C@@H](O)C(O)O[C@@H]3CO)O[C@@H]2CO)O[C@H](CO)[C@H](O)[C@@H]1O (stereo partly shown) [GD2]		150 ± 60 M^–1	700 ± 140	
CC(=O)N[C@H]1[C@H]([C@H](O)[C@H](O)CO)O[C@@](O[C@H](CO)[C@@H](O)[C@@H]2O[C@@](O[C@H]3[C@@H](O)[C@@H](CO)O[C@@H](O[C@H]4[C@H](O)[C@@H](O)C(O)O[C@@H]4CO)[C@@H]3O)(C(=O)O)C[C@H](O)[C@H]2NC(C)=O)(C(=O)O)C[C@@H]1O (stereo partly shown) [GD3]		340 ± 60 M^–1	420 ± 140	
CC(=O)N[C@H]1[C@H](O[C@@H]2[C@H](O[C@]3(C(=O)O)C[C@H](O)[C@@H](NC(C)=O)[C@H]([C@H](O)[C@H](O)CO)O3)[C@@H](O)[C@H](O[C@H]3[C@H](O)[C@@H](O)C(O)O[C@@H]3CO)O[C@@H]2CO)O[C@H](CO)[C@H](O)[C@@H]1O[C@@H]1O[C@H](CO)[C@H](O)[C@H](O)[C@H]1O (stereo partly shown) [GM1a]		350 ± 80 M^–1	400 ± 140	
CC(=O)N[C@H]1[C@H](O[C@@H]2[C@H](O)[C@@H](O)[C@H](O[C@H]3[C@H](O)[C@@H](O)C(O)O[C@@H]3CO)O[C@@H]2CO)O[C@H](CO)[C@H](O)[C@@H]1O[C@@H]1O[C@H](CO)[C@H](O)[C@H](O[C@]2(C(=O)O)C[C@H](O)[C@@H](NC(C)=O)[C@H]([C@H](O)[C@H](O)CO)O2)[C@H]1O (stereo partly shown) [GM1b]		180 ± 60 M^–1	480 ± 110	
CC(=O)N[C@H]1[C@H](O[C@@H]2[C@H](O[C@]3(C(=O)O)C[C@H](O)[C@@H](NC(C)=O)[C@H]([C@H](O)[C@H](O)CO)O3)[C@@H](O)[C@H](O[C@H]3[C@H](O)[C@@H](O)C(O)O[C@@H]3CO)O[C@@H]2CO)O[C@H](CO)[C@H](O)[C@@H]1O (stereo partly shown) [GM2]		360 ± 90 M^–1	700 ± 200	
CC(=O)N[C@H]1[C@H](O[C@@H]2[C@H](O[C@]3(C(=O)O)C[C@H](O)[C@@H](NC(C)=O)[C@H]([C@H](O)[C@H](O)CO)O3)[C@@H](O)[C@H](O[C@H]3[C@H](O)[C@@H](O)C(O)O[C@@H]3CO)O[C@@H]2CO)O[C@H](CO)[C@H](O)[C@@H]1O[C@@H]1O[C@H](CO)[C@H](O)[C@H](O[C@]2(C(=O)O)C[C@H](O)[C@@H](NC(C)=O)[C@H]([C@H](O)[C@@H](CO)O[C@]3(C(=O)O)C[C@H](O)[C@@H](NC(C)=O)[C@H]([C@H](O)[C@H](O)CO)O3)O2)[C@H]1O (stereo partly shown) [GT1a, GT1a ganglioside oligosaccharide (Neu5Aca2-8Neu5Aca2-3Galb1-3GalNAcb1-4(Neu5Aca2-3)Galb1-4Glc)]				210 ± 70
CC(=O)N[C@H]1[C@H](O[C@@H]2[C@H](O[C@]3(C(=O)O)C[C@H](O)[C@@H](NC(C)=O)[C@H]([C@H](O)[C@H](O)CO)O3)[C@@H](O)[C@H](O[C@H]3[C@H](O)[C@@H](O)C(O)O[C@@H]3CO)O[C@@H]2CO)O[C@H](CO)[C@H](O)[C@@H]1O[C@@H]1O[C@H](CO)[C@H](O)[C@H](O[C@]2(C(=O)O)C[C@H](O)[C@@H](NC(C)=O)[C@H]([C@H](O)[C@@H](CO)O[C@]3(C(=O)O)C[C@H](O)[C@@H](NC(C)=O)[C@H]([C@H](O)[C@H](O)CO)O3)O2)[C@H]1O (stereo partly shown) [GT1a]		do not show any detectable binding	210 ± 70	
CC(=O)N[C@H]1[C@H](O[C@@H]2[C@H](O[C@]3(C(=O)O)C[C@H](O)[C@@H](NC(C)=O)[C@H]([C@H](O)[C@@H](CO)O[C@]4(C(=O)O)C[C@H](O)[C@@H](NC(C)=O)[C@H]([C@H](O)[C@@H](CO)O[C@]5(C(=O)O)C[C@H](O)[C@@H](NC(C)=O)[C@H]([C@H](O)[C@H](O)CO)O5)O4)O3)[C@@H](O)[C@H](O[C@H]3[C@H](O)[C@@H](O)C(O)O[C@@H]3CO)O[C@@H]2CO)O[C@H](CO)[C@H](O)[C@@H]1O[C@@H]1O[C@H](CO)[C@H](O)[C@H](O)[C@H]1O (stereo partly shown) [GT1c]		<100 M^–1	260 ± 110	
CC(=O)NC1C(OC2C(CO)OC(OC3C(CO)OC(O)C(O)C3O)C(O)C2OC2(C(=O)O)CC(O)C(NC(C)=O)C(C(O)C(CO)OC3(C(=O)O)CC(O)C(NC(C)=O)C(C(O)C(CO)OC4(C(=O)O)CC(O)C(NC(C)=O)C(C(O)C(O)CO)O4)O3)O2)OC(CO)C(O)C1O (stereo not shown) [GT2]		<100 M^–1	230 ± 50	
CC(=O)NC1C(O)CC(OC(CO)C(O)C2OC(OC(CO)C(O)C3OC(OC4C(O)C(CO)OC(OC5C(CO)OC(O)C(O)C5O)C4O)(C(=O)O)CC(O)C3NC(C)=O)(C(=O)O)CC(O)C2NC(C)=O)(C(=O)O)OC1C(O)C(O)CO (stereo not shown) [GT3, GT3 ganglioside oligosaccharide (Neu5Aca2-8Neu5Aca2-8Neu5Aca2-3Galb1-4Glc)]	3.23			
CC(=O)NC1C(O)CC(OC(CO)C(O)C2OC(OC(CO)C(O)C3OC(OC4C(O)C(CO)OC(OC5C(CO)OC(O)C(O)C5O)C4O)(C(=O)O)CC(O)C3NC(C)=O)(C(=O)O)CC(O)C2NC(C)=O)(C(=O)O)OC1C(O)C(O)CO (stereo not shown) [GT3]		do not show any detectable binding	310 ± 150	
CC(=O)NC1C(O)CC(OC2C(O)C(OC3C(CO)OC(O)C(O)C3O)OC(CO)C2OC2OC(CO)C(O)C(OC3OC(CO)C(O)C(O)C3OC3OC(C)C(O)C(O)C3O)C2NC(C)=O)(C(=O)O)OC1C(O)C(O)CO (stereo not shown) [fucosyl-GM1]		460 ± 150 M^–1	600 ± 130	
